Measured values from different studies.
Compare with care: the assays were run in different laboratories.
Target: Mitogen-activated protein kinase 1 (MAPK1, Homo sapiens, UniProt P28482)

| Compound | assay | setting | endpoint | value |
| --- | --- | --- | --- | --- |
| Cc1cc(NC(=O)c2cccc3cc(-c4cccc5[nH]nc(N)c45)ccc23)ccc1F | enzyme activity, inhibitor | 0.1 µM | activity vs control | 100% |
| CCOCCn1cc(C(=O)Nc2ccc(-n3nc(-c4cccnc4)cc3C(F)(F)F)cn2)ccc1=O | cell-free assay, competition with immobilised ligand | 1 µM | remaining binding | 100% |
| Cc1sc(C(=O)NC2COC2)cc1-n1cc(NC(=O)Nc2c(F)cccc2Cl)cn1 | enzyme activity, inhibitor | 10 µM | remaining activity | 90.8% |
| CC(=O)N1CCC(c2ccc(C(=O)NC3=NCCN3)cc2C(F)(F)F)CC1 | cell-free assay, competition with immobilised ligand | 1 µM | remaining binding | 100% |
| N#CCCc1ccc2c(c1)-c1[nH]c3ccc([N+](=O)[O-])cc3c1CC(=O)N2 | cell-free assay | 0.5 µM | remaining signal | 119% |
| Cc1c(NC(=O)c2cc(C(N)=O)nc3cc(F)ccc23)c(C(F)(F)F)nn1Cc1ccc(C#N)cc1 | cell-free assay, competition with immobilised ligand | 1 µM | remaining binding | 100% |
| COc1cc(Nc2cnc(C#N)c(O[C@H](C)CN(C)C)n2)ncc1-c1cnn(C)c1 | enzyme activity, inhibitor, radiometric | 10 µM | remaining activity | 80% |
| FC(F)c1nc2ccccc2n1-c1nc(N2CCOCC2)nc(N2CCOCC2)n1 | enzyme activity, inhibitor | 10 µM | remaining activity | 105% |
| CC(C)c1ccc(NC(=O)c2cccs2)c(-c2nc3ccccc3[nH]c2=O)c1 | enzyme activity, inhibitor | 1 µM | activity vs control | 110% |
| COc1cc2c(cc1OC)-c1[nH]nc(Nc3cccc(F)c3)c1C2 | cell-free assay | 0.5 µM | remaining signal | 85.1% |
| O=C(Nc1cnn(-c2csc(C(=O)NC3COC3)c2)c1)Nc1ccccc1Cl | enzyme activity, inhibitor | 5 µM | remaining activity | 110% |
| O=C(NCCCC1CCCCC1)c1ccc(CNC(=O)c2cnn(-c3ccccc3)c2C(F)(F)F)cc1 | cell-free assay, competition with immobilised ligand | 0.1 µM | remaining binding | 93% |
| Cc1ccc(C(=O)Nc2ccc(CN3CCN(C)CC3)c(C(F)(F)F)c2)cc1C#Cc1cnc2cccnn12 | enzyme activity, inhibitor | 23.5 nM | remaining activity | 100% |
| CNC(=O)c1cc(Oc2ccc(NC(=O)Nc3ccc(Cl)c(C(F)(F)F)c3)cc2)ccn1 | cell-free assay | 0.5 µM | remaining signal | 101% |
| Cc1ccc(Nc2nccc(N(C)c3ccc4c(C)n(C)nc4c3)n2)cc1S(N)(=O)=O | enzyme activity, inhibitor | 10 µM | inhibition | -2% |
| COc1cccc(-c2cc(=O)c3ccccc3o2)c1N | cell-free assay | 0.5 µM | remaining signal | 97.1% |
| Nc1ncnc2occ(-c3ccc(NC(=O)Nc4cc(C(F)(F)F)ccc4F)cc3)c12 | cell-free assay, inhibitor | 20 µM | remaining signal | 100% |

| Compound | assay | setting | endpoint | value |
| --- | --- | --- | --- | --- |
| CO[C@@H](C)c1c(Nc2ccc([C@@H](N(C)C(=O)C3CCS(=O)(=O)CC3)C(F)(F)F)cc2)cnc2cc(Cl)nn12 | cell-free assay, competition with immobilised ligand | 1 µM | remaining binding | 100% |
| CCN(CC)CCNC(=O)c1c(C)[nH]c(/C=C2\C(=O)Nc3ccc(F)cc32)c1C | enzyme activity, inhibitor | 10 µM | inhibition | 1% |
| CCN(CC)c1ccc(C2=NNC(=O)CC2C)cc1[N+](=O)[O-] (stereo not drawn) | enzyme activity, inhibitor | 10 µM | remaining activity | 100% |
| CCOc1cc(-c2nncn2C)ccc1Nc1ncc2cc(C)nc(NCC(C)(C)C)c2n1 | enzyme activity, inhibitor, FRET | 1 µM | inhibition | < 15% |
| CC(C)(C)c1nc(-c2cccc(NS(=O)(=O)c3c(F)cccc3F)c2F)c(-c2ccnc(N)n2)s1 | enzyme activity, inhibitor, radiometric | 1 µM | remaining activity | 88% |
| CN(C)C1CCN(CC#Cc2nn(C3CCCC3)c3nc(NCc4ccccc4)ncc23)C1 (stereo not drawn) | enzyme activity, inhibitor, FRET | 1 µM | inhibition | 7% |
| Cn1c(=O)n(-c2ccc(C(C)(C)C#N)cc2)c2c3cc(-c4cnc5ccccc5c4)ccc3ncc21 | enzyme activity, inhibitor | 10 µM | remaining activity | 114% |
| CNCc1ccccc1-c1csc([C@@H](C)Nc2nc(C)nc3cc(OC)c(OC)cc23)c1 | cell-free assay, competition with immobilised ligand | 1 µM | remaining binding | 78% |
| CC(C)(O)[C@H]1CC[C@H](Nc2ccc3ncc(-c4cccc(C(F)(F)F)c4)n3n2)CC1 | enzyme activity, inhibitor | 1 µM | remaining activity | 96% |
| Cc1noc([C@H]2C[C@@H](c3ccc(C(F)(F)F)cc3)CN(C(=O)N3CCS(=O)(=O)C3)C2)n1 | cell-free assay, competition with immobilised ligand | 1 µM | remaining binding | 100% |
| COc1cc2ncnc(Nc3ccc(Oc4ccccc4)cc3C)c2cc1OC | enzyme activity, inhibitor | 1 µM | inhibition | -2% |
| O=C1Nc2ccc(Cl)cc2C1=Cc1cc(Cl)c(O)c(Cl)c1 | cell-free assay | 0.5 µM | remaining signal | 84.3% |
| Nc1nc(NC2CCCCC2)sc1C(=O)c1ccccc1 | enzyme activity, inhibitor | 10 µM | remaining activity | 16% |
| C[C@H](c1ccnc(Nc2nc3ccc(-c4cc(N(C)C)ncn4)cc3[nH]2)c1)N1CCN(C(=O)CC(F)(F)F)CC1 | cell-free assay, competition with immobilised ligand | 0.1 µM | remaining binding | 78% |
| CNc1cccc2cc(C(=O)Nc3ccc(C(=O)O)cc3)c(=O)[nH]c12 | enzyme activity, inhibitor | 10 µM | inhibition | 1.3% |
| Nc1[nH]nc2nnc(-c3c(-c4ccccc4)nn4ccccc34)cc12 | cell-free assay | 0.5 µM | remaining signal | 87.2% |
